Assay results reported in ChEMBL document CHEMBL1153389, “Identification of novel antibacterial peptides by chemoinformatics and machine learning” (2009).

Legend:
Assay type in all cases: functional
Klebsiella pneumoniae [1] = test: Antimicrobial activity against extended-spectrum beta-lactamase-resistant Klebsiella pneumoniae 61962 after overnight incubation by broth microdilution method
Summary of the method: (§1)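 Modified broth microdilution in polypropylene 96-well plates with Mueller-Hinton (MH) medium. Bulk-synthesized peptides were serially diluted at 10-fold final strength in 0.01% acetic acid with 0.2% BSA, then added 1:10 to MH. Inoculum came from an overnight culture at a final (2-7) × 10^5 CFU/mL. Plates were incubated overnight at 37 °C. MIC was the lowest concentration with no visible growth.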

Pseudomonas aeruginosa [2] = test: Antimicrobial activity against Pseudomonas aeruginosa H1001 expressing luciferase gene assessed as ratio antimicrobial IC50 for drug to Bac2A peptide by luminescence assay
Summary of the method: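 Peptides are made by SPOT synthesis on cellulose, cleaved, and the spots placed in plate wells. Overnight P. aeruginosa H1001 (fliC::luxCDABE) is diluted 1:500 in 100 mM Tris-HCl pH 7.3 with 20 mM glucose and added to the wells. After 30 min, serial dilutions (8 rows) are made. Luminescence is read at 4 h. IC50 is taken from a sigmoid fit and expressed relative to Bac2A run in the same series.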

Pseudomonas aeruginosa [3] = test: Antimicrobial activity against Pseudomonas aeruginosa LES400 after overnight incubation by broth microdilution method; summary of the method: as §1
Escherichia coli [4] = test: Antimicrobial activity against extended-spectrum beta-lactamase producing Escherichia coli 64771 after overnight incubation by broth microdilution method
Summary of the method: (§2)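 Modified broth microdilution. Peptides are serially diluted in 0.01% acetic acid with 0.2% BSA at 10-fold the final concentration, then added to MH medium in polypropylene plates. Bacteria from an overnight culture are added to a final (2-7) × 10^5 CFU/mL. Plates are incubated overnight at 37 °C. MIC is the lowest concentration with no visible growth.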

Enterococcus faecalis [5] = test: Antimicrobial activity against Enterococcus faecalis ATCC 29212 after overnight incubation by broth microdilution method; summary of the method: as §2
[6] = system: Stenotrophomonas maltophilia; test: Antimicrobial activity against Pseudomonas maltophilia ATCC 13637 after overnight incubation by broth microdilution method; summary of the method: as §2
Pseudomonas aeruginosa [7] = test: Antimicrobial activity against Pseudomonas aeruginosa H103 after overnight incubation by broth microdilution method; summary of the method: as §2
Enterococcus faecium [8] = test: Antimicrobial activity against vancomycin-resistant Enterococcus faecium t62764(VanB) isolate after overnight incubation by broth microdilution method; summary of the method: as §1
Staphylococcus aureus [9] = test: Antimicrobial activity against Staphylococcus aureus ATCC 25923 after overnight incubation by broth microdilution method; summary of the method: as §1
Enterococcus faecalis [10] = test: Antimicrobial activity against vancomycin-resistant Enterococcus faecalis w6190(VanA) isolate after overnight incubation by broth microdilution method; summary of the method: as §1
Escherichia coli [11] = test: Antimicrobial activity against extended-spectrum beta-lactamase producing Escherichia coli 63103 after overnight incubation by broth microdilution method; summary of the method: as §2
Pseudomonas aeruginosa [12] = test: Antimicrobial activity against multidrug-resistant Pseudomonas aeruginosa Brazil 213 isolate after overnight incubation by broth microdilution method; summary of the method: as §1
Enterobacter cloacae = test: Antimicrobial activity against class C chromosomal beta lactamase expressing Enterobacter cloacae 218R after overnight incubation by broth microdilution method; summary of the method: as §2
Enterococcus faecium [13] = test: Antimicrobial activity against vancomycin-resistant Enterococcus faecium mic80(VanA) isolate after overnight incubation by broth microdilution method; summary of the method: as §1
Pseudomonas aeruginosa [14] = test: Antimicrobial activity against Pseudomonas aeruginosa H1030 after overnight incubation by broth microdilution method; summary of the method: as §1
Klebsiella pneumoniae [15] = test: Antimicrobial activity against extended-spectrum beta-lactamase-resistant Klebsiella pneumoniae 63575 after overnight incubation by broth microdilution method; summary of the method: as §1
Pseudomonas aeruginosa [16] = test: Antimicrobial activity against multidrug-resistant Pseudomonas aeruginosa Brazil 9 isolate after overnight incubation by broth microdilution method; summary of the method: as §1
Enterococcus faecalis [17] = test: Antimicrobial activity against vancomycin-resistant Enterococcus faecalis f43559 (VanB) isolate after overnight incubation by broth microdilution method; summary of the method: as §1
Pseudomonas aeruginosa [18] = test: Antimicrobial activity against multidrug-resistant Pseudomonas aeruginosa Brazil 198 isolate after overnight incubation by broth microdilution method; summary of the method: as §1
Pseudomonas aeruginosa [19] = test: Antimicrobial activity against Pseudomonas aeruginosa H1027 after overnight incubation by broth microdilution method; summary of the method: as §2
Staphylococcus aureus [20] = test: Antimicrobial activity against methicillin-resistant Staphylococcus aureus C623 after overnight incubation by broth microdilution method; summary of the method: as §1

Row | Substance | MIC (Klebsiella pneumoniae [1]) | Ratio IC50 (Pseudomonas aeruginosa [2]) | MIC (Pseudomonas aeruginosa [3]) | MIC (Escherichia coli [4]) | MIC (Enterococcus faecalis [5]) | MIC [6] | MIC (Pseudomonas aeruginosa [7]) | MIC (Enterococcus faecium [8]) | MIC (Staphylococcus aureus [9]) | MIC (Enterococcus faecalis [10]) | MIC (Escherichia coli [11]) | MIC (Enterobacter cloacae) | MIC (Enterococcus faecium [13]) | MIC (Pseudomonas aeruginosa [14]) | MIC (Klebsiella pneumoniae [15]) | MIC (Enterococcus faecalis [17]) | MIC (Pseudomonas aeruginosa [19]) | MIC (Staphylococcus aureus [20]) | also measured
1 | H-RKWIWRWFL-OH | 3.1 µM | 0.15 | 6.1 µM | 1.5 µM | 6.1 µM | 1.5 µM | 6.1 µM | 3.1 µM | 3.1 µM | 24 µM | 1.5 µM | 3 µM | 3.1 µM | 3.1 µM | 3.1 µM | 24 µM | 1.5 µM | 3.1 µM | MIC (Pseudomonas aeruginosa [12]): 6.1 µM; MIC (Pseudomonas aeruginosa [16]): 12 µM; MIC (Pseudomonas aeruginosa [18]): 3.1 µM
2 | H-WRWWKIWKR-OH | 94 µM | 0.14 | 12 µM | 5.9 µM | 24 µM | 0.8 µM | 5.9 µM | 1.5 µM | 3 µM | 94 µM | 5.9 µM | 12 µM | 5.9 µM | 47 µM | 24 µM | 94 µM | 1.5 µM | 3 µM | MIC (Pseudomonas aeruginosa [12]): 47 µM; MIC (Pseudomonas aeruginosa [16]): 24 µM; MIC (Pseudomonas aeruginosa [18]): 24 µM
3 | H-KWKIFRRWW-OH | 194 µM | 0.16 | 12 µM | 12 µM | 24 µM | 1.5 µM | 12 µM | 6.1 µM | 3.1 µM | 97 µM | 24 µM | 6 µM | 24 µM | 48 µM | 97 µM | 97 µM | 3.1 µM | 3.1 µM | MIC (Pseudomonas aeruginosa [12]): 48 µM; MIC (Pseudomonas aeruginosa [16]): 24 µM; MIC (Pseudomonas aeruginosa [18]): 24 µM
4 | H-LRWWWIKRI-OH | 201 µM | 0.33 | 25 µM | 13 µM | 13 µM | 3.2 µM | 13 µM | 1.5 µM | 6.3 µM | 50 µM | 25 µM | 50 µM | 6.3 µM | 25 µM | 50 µM | 25 µM | 6.3 µM | 6.3 µM | MIC (Pseudomonas aeruginosa [12]): 50 µM; MIC (Pseudomonas aeruginosa [16]): 50 µM; MIC (Pseudomonas aeruginosa [18]): 25 µM
5 | H-AIRRWRIRK-OH | > 217 µM | 4.62 | > 217 µM | 108 µM | > 217 µM | 108 µM | > 217 µM | 14 µM | 54 µM | > 217 µM | 108 µM | 108 µM | 108 µM | > 217 µM | > 217 µM | > 217 µM | 217 µM | 54 µM | 
6 | H-AVWKFVKRV-OH | > 240 µM | 8.18 | 240 µM | 120 µM | > 240 µM | 60 µM | 240 µM | 120 µM | 240 µM | > 240 µM | 240 µM | > 240 µM | 120 µM | > 240 µM | > 240 µM | > 240 µM | 120 µM | 240 µM | MIC (Pseudomonas aeruginosa [18]): 240 µM
7 | H-RLARIVVIRVAR-OH | 192 µM |  | 95 µM | 24 µM | 12 µM | 3 µM | 48 µM | 3 µM | 24 µM | 48 µM | 24 µM | 24 µM | 12 µM | 95 µM | 192 µM | 48 µM | 12 µM | 24 µM | MIC (Pseudomonas aeruginosa [12]): 192 µM; MIC (Pseudomonas aeruginosa [16]): 192 µM; MIC (Pseudomonas aeruginosa [18]): 95 µM
8 | H-VVLKIVRRF-OH | > 241 µM | 25 | > 241 µM | 241 µM | 241 µM | 60 µM | > 241 µM | 60 µM | 241 µM | > 241 µM | > 241 µM | 241 µM | 241 µM | > 241 µM | > 241 µM | > 241 µM | 241 µM | 241 µM | 
9 | H-AWRFKNIRK-OH | > 223 µM | 9.2 | > 223 µM | 223 µM | > 223 µM | > 223 µM | > 223 µM | 223 µM | 223 µM | > 223 µM | > 223 µM | > 223 µM | > 223 µM | > 223 µM | > 223 µM | > 223 µM | 111 µM | > 223 µM | 
10 | H-HYKFQRWIK-OH |  | 2.79 |  |  |  |  |  |  |  |  |  |  |  |  |  |  |  |  | 
11 | H-RSGKKRWRR-OH |  | 6.5 |  |  |  |  |  |  |  |  |  |  |  |  |  |  |  |  | 
12 | H-AGGMRKRTR-OH |  | 25 |  |  |  |  |  |  |  |  |  |  |  |  |  |  |  |  | 
13 | H-RNKFGGNWR-OH |  | 25 |  |  |  |  |  |  |  |  |  |  |  |  |  |  |  |  | 
14 | H-KKRWLWWWR-OH |  | 0.3 |  |  |  |  |  |  |  |  |  |  |  |  |  |  |  |  | 
15 | H-KRWWWWRFR-OH |  | 0.24 |  |  |  |  |  |  |  |  |  |  |  |  |  |  |  |  | 
16 | H-WKRWRWIRW-OH |  | 0.28 |  |  |  |  |  |  |  |  |  |  |  |  |  |  |  |  | 
17 | H-RWKMWWRWV-OH |  | 0.24 |  |  |  |  |  |  |  |  |  |  |  |  |  |  |  |  | 
18 | H-RGRTSNWKM-OH |  | 7.07 |  |  |  |  |  |  |  |  |  |  |  |  |  |  |  |  | 
19 | H-KRWWIWRIR-OH |  | 0.35 |  |  |  |  |  |  |  |  |  |  |  |  |  |  |  |  | 
20 | H-VLVKKRRRR-OH |  | 12.48 |  |  |  |  |  |  |  |  |  |  |  |  |  |  |  |  | 
21 | H-RRRKWWIWW-OH |  | 0.18 |  |  |  |  |  |  |  |  |  |  |  |  |  |  |  |  | 
22 | H-RRFKKWYWY-OH |  | 0.26 |  |  |  |  |  |  |  |  |  |  |  |  |  |  |  |  | 
23 | H-GRTMNGRW-OH |  | 6.93 |  |  |  |  |  |  |  |  |  |  |  |  |  |  |  |  | 
24 | H-RIKRWWWWR-OH |  | 0.31 |  |  |  |  |  |  |  |  |  |  |  |  |  |  |  |  | 
25 | H-RRIWRWWWW-OH |  | 0.68 |  |  |  |  |  |  |  |  |  |  |  |  |  |  |  |  | 
26 | H-RWRRKWWWW-OH |  | 0.39 |  |  |  |  |  |  |  |  |  |  |  |  |  |  |  |  | 
27 | H-IKWWWRMRI-OH |  | 0.39 |  |  |  |  |  |  |  |  |  |  |  |  |  |  |  |  | 
